# Measurements taken from ChEMBL document CHEMBL5346861, “Designing quinoline-isoniazid hybrids as potent anti-tubercular agents inhibiting mycolic acid biosynthesis” (Eur J Med Chem, 2022).
# Active and inactive are the calls of the source. The calls are words filed in the database; no cut-off is given here.
# Assays:
# [1] = tested on: Mycobacteroides abscessus; assay: Antimycobacterial activity against Mycobacterium abscessus CIP104536 rough variant assessed as inhibition of bacterial growth measured after 4 days by broth dilution method; format: functional; details: CIP104536, 96 h, time 4 day
# In short: (§1)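 MIC99 by CLSI broth 2-fold serial dilution in CaMHB. Inoculum 5.10⁶ CFU/mL. Incubated at 30 °C and read by turbidity after 4 days. DMSO vehicle control, INH reference.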
# [2] = tested on: Mycobacteroides abscessus; assay: Antimycobacterial activity against Mycobacterium abscessus CIP104536 smooth variant assessed as inhibition of bacterial growth measured after 4 days by broth dilution method; format: functional; details: CIP104536, 96 h, time 4 day; in short: as §1
# [3] = tested on: Mycobacterium marinum; assay: Antimycobacterial activity against Mycobacterium marinum M strain assessed as inhibition of bacterial growth measured after 6 days by broth dilution method; format: functional; details: 144 h, time 6 day
# In short: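 MIC99 by 2-fold serial broth dilution in 7H9 with 10% OADC and 0.025% tyloxapol. Inoculum 5.10⁶ CFU/mL. Incubated without agitation at 30 °C, scored for no turbidity change after 6 days. DMSO vehicle control.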
# [4] = tested on: Mycobacterium tuberculosis; assay: Antimycobacterial activity against Mycobacterium tuberculosis mc2 6230 assessed as inhibition of bacterial growth measured after 7 days by broth dilution method; format: functional; details: mc2 6230, 168 h, time 7 day
# In short: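 Pantothenate auxotroph carrying empty pMV261. 2-fold serial dilutions, 37 °C, no agitation, 7 days. MIC99 is the lowest concentration with no turbidity change. DMSO vehicle control.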
# [5] = tested on: Mycobacterium tuberculosis; assay: Antimycobacterial activity against Mycobacterium tuberculosis mc2 6230 assessed as reduction in log10 CFU at 5 times of MIC measured after 3 days by time-killing kinetics assay; format: functional; details: time 3 day
# In short: (§2)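 Exposed to 1x, 5x or 20x MIC at 37 °C for up to 6 days. Serial dilutions plated on 7H10/OADC/pantothenate and colonies counted after 3 weeks. Mean of four independent experiments in technical triplicate, with SD. DMSO negative control.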
# [6] = Cytotoxicity against human THP-1 cells assessed as reduction in cell viability measured after 24 hrs by resazurin staining based analysis; format: toxicity
# In short: (§3)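 THP-1 monocytes differentiated with 20 ng/mL PMA for 48 hrs at 1×10^5 cells/well. Compounds added by serial dilution from 100 µg/mL for 24 or 72 hrs at 37 °C and 5% CO₂. Resazurin 10% for 4 hrs, fluorescence at ex 540/em 590 nm. Mean of three independent experiments in triplicate. INH and RFB reference drugs.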
# [7] = tested on: Vero; assay: Cytotoxicity against African green monkey Vero cells assessed as reduction in cell viability measured after 24 hrs by resazurin staining based analysis; format: toxicity; details: chlorocebus sabaeus
# In short: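 Vero cells in RPMI 1640 with 10% FCS, 2×10^4 cells/well, adhered overnight at 37 °C and 5% CO₂. Compounds added at 100 to 0.78 µg/mL for 24 hrs. 10% resazurin added for 4 hrs, fluorescence read at ex 540/em 590 nm.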
# [8] = Cytotoxicity against human THP-1 cells assessed as reduction in cell viability measured after 72 hrs by resazurin staining based analysis; format: toxicity; in short: as §3
# [9] = tested on: Mycobacterium tuberculosis; assay: Antimycobacterial activity against Mycobacterium tuberculosis mc2 6230 assessed as reduction in log10 CFU at 1 time of MIC measured after 6 days by time-killing kinetics assay; format: functional, organism-based; details: time 6.0 day; in short: as §2
# [10] = Selectivity index, […] Mycobacterium abscessus CIP104536 rough variant to CC50 for cytotoxicity against human THP-1 cells; format: toxicity, cell-based; details: read-out: Selectivity Index
# [11] = Selectivity index, […] Mycobacterium tuberculosis H37Rv to CC50 for cytotoxicity against human THP-1 cells; format: toxicity, cell-based; details: read-out: Selectivity Index
# [12] = tested on: Mycobacterium tuberculosis; assay: Antimycobacterial activity against Mycobacterium tuberculosis mc2 6230 assessed as reduction in log10 CFU at 20 times of MIC measured after 6 days by time-killing kinetics assay; format: functional; details: time 6 day; in short: as §2
# [13] = Selectivity index, […] Mycobacterium abscessus CIP104536 smooth variant to CC50 for cytotoxicity against human THP-1 cells; format: toxicity, cell-based; details: read-out: Selectivity Index
# [14] = Selectivity index, […] Mycobacterium marinum M strain to CC50 for cytotoxicity against human THP-1 cells; format: toxicity, cell-based; details: read-out: Selectivity Index
# [15] = tested on: Mycobacterium tuberculosis; assay: Antimycobacterial activity against Mycobacterium tuberculosis mc2 6230 assessed as inhibition of bacterial growth at 1 ug/ml measured after 7 days by broth dilution method; format: functional, organism-based; details: dose 1.0 µg/ml, time 7.0 day
# [16] = tested on: Mycobacterium tuberculosis; assay: Antimycobacterial activity against Mycobacterium tuberculosis H37Rv assessed as inhibition of bacterial growth; format: functional
SMILES,MIC [1] [µg/mL],MIC [2] [µg/mL],MIC [3] [µg/mL],MIC [4] [µg/mL],CC50 at 24 h [6] [µg/mL],also measured
O=Cc1ccccc1-n1cc(CN2CCN(c3ccnc4cc(Cl)ccc34)CC2)nn1,> 200,> 200,> 200,100,–,–
COc1cc(C=O)ccc1OCc1cn(-c2ccnc3cc(Cl)ccc23)nn1,–,–,–,> 200,–,–
COc1cc(/C=N/NC(=O)c2ccncc2)ccc1OCc1cn(CCCNc2ccnc3cc(Cl)ccc23)nn1,> 200,> 200,100,0.25,> 100,Activity [5]: 2 log10CFU/ml; Activity [7]: Non-Toxic; CC50 at 72 h [8]: > 100 µg/mL; Activity [9]: Active; selectivity ratio [10]: > 200; selectivity ratio [11]: > 200; Activity [12]: ~3 log10CFU/ml; selectivity ratio [13]: > 200; selectivity ratio [14]: > 200; Activity [15]: Active
O=C(N/N=C/c1ccc(OCc2cn(CCNc3ccnc4cc(Cl)ccc34)nn2)cc1)c1ccncc1,> 200,> 200,200,0.5,> 100,Activity [5]: 2 log10CFU/ml; Activity [7]: Non-Toxic; CC50 at 72 h [8]: 34 µg/mL; Activity [9]: Active; Activity [12]: ~3 log10CFU/ml; Activity [15]: Active
COc1cc(/C=N/NC(=O)c2cccnc2)ccc1OCc1cn(CCNc2ccnc3cc(Cl)ccc23)nn1,–,–,–,> 200,–,–
COc1cc(/C=N/NC(=O)c2ccncc2)ccc1OCc1cn(-c2ccnc3cc(Cl)ccc23)nn1,> 200,> 200,> 200,0.5,> 100,Activity [5]: 2 log10CFU/ml; CC50 at 72 h [8]: > 100 µg/mL; Activity [9]: Active; selectivity ratio [10]: > 200; selectivity ratio [11]: > 200; Activity [12]: ~3 log10CFU/ml; selectivity ratio [13]: > 200; selectivity ratio [14]: > 200; Activity [15]: Active
COc1cc(/C=N/NC(=O)c2cnccn2)ccc1OCc1cn(CCCNc2ccnc3cc(Cl)ccc23)nn1,–,–,–,> 200,–,–
O=Cc1ccc(OCc2cn(-c3ccnc4cc(Cl)ccc34)nn2)cc1,–,–,–,> 200,–,–
CC(C)c1ccc(-c2nc(CN3CCN(c4ccnc5cc(Cl)ccc45)CC3)no2)cc1,–,–,–,–,–,MIC [16]: 1.11 µM
O=C(N/N=C/c1ccccc1-n1cc(CN2CCN(c3ccnc4cc(Cl)ccc34)CC2)nn1)c1cccnc1,–,–,–,> 200,–,–
CO[C@H]1/C=C/O[C@@]2(C)Oc3c(C)c(O)c4c(c3C2=O)C2=NC3(CCN(CC(C)C)CC3)NC2=C(NC(=O)/C(C)=C\C=C\[C@H](C)[C@H](O)[C@@H](C)[C@@H](O)[C@@H](C)[C@H](OC(C)=O)[C@@H]1C)C4=O [RIFABUTIN],–,–,–,–,60,–
COc1cc(C=O)ccc1OCc1cn(CCCNc2ccnc3cc(Cl)ccc23)nn1,–,–,–,> 200,–,–
O=C(N/N=C/c1ccc(OCc2cn(CCCNc3ccnc4cc(Cl)ccc34)nn2)cc1)c1cnccn1,–,–,–,> 200,–,–
COc1cc(/C=N/NC(=O)c2cnccn2)ccc1OCc1cn(CCNc2ccnc3cc(Cl)ccc23)nn1,–,–,–,> 200,–,–
COc1cc(/C=N/NC(=O)c2ccncc2)ccc1OCc1cn(CCNc2ccnc3cc(Cl)ccc23)nn1,> 200,> 200,> 200,0.5,> 100,Activity [5]: 2 log10CFU/ml; Activity [7]: Non-Toxic; CC50 at 72 h [8]: 73 µg/mL; Activity [9]: Active; Activity [12]: ~3 log10CFU/ml; Activity [15]: Active
COc1cc(C=O)ccc1OCc1cn(CCNc2ccnc3cc(Cl)ccc23)nn1,–,–,–,> 200,–,–
